Experimental data as given in ChEMBL document CHEMBL1123192 (J Med Chem, 1986).

Legend:
Rattus norvegicus [1] = assay: Maximal change in mean arterial blood pressure (MABP) measured as % change from pretreatment value at dose of 100 mg/kg in SHR; assay type: functional
Procedure, shortened: (§1)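 Spontaneously hypertensive rats; test agent dissolved or dispersed in 0.5% methylcellulose and given by gastric gavage at 5 mL/kg after a 1-h equilibration. Doses ranged from 1 to 100 mg/kg, with 4–8 animals per dose. MABP and HR were monitored for 4 h. Pretreatment values and maximal % change were recorded, and maximal changes were compared with vehicle by Dunnett's t test.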

Rattus norvegicus [2] = assay: Maximal change in heart rate (HR) measured as % change from pretreatment value at dose of 1 mg/kg in SHR; assay type: functional; procedure, shortened: as §1
Rattus norvegicus [3] = assay: Maximal change in heart rate (HR) measured as % change from pretreatment value at dose of 5 mg/kg; assay type: functional; procedure, shortened: as §1
Rattus norvegicus [4] = assay: Maximal change in mean arterial blood pressure (MABP) measured as pretreatment value at dose of 10 mg/kg in SHR; assay type: functional; procedure, shortened: as §1
Rattus norvegicus [5] = assay: Maximal change in mean arterial blood pressure (MABP) measured as % change from pretreatment value at dose of 10 mg/kg in SHR; assay type: functional; procedure, shortened: as §1
[6] = target: Alpha-1 adrenergic receptor; assay: The compound was evaluated for the antagonistic activity against alpha-1 adrenergic receptor.; conditions: read-out: pA2 (converted)
Rattus norvegicus [7] = assay: Maximal change in heart rate (HR) measured as % change from pretreatment value at dose of 25 mg/kg; assay type: functional; procedure, shortened: as §1
Rattus norvegicus [8] = assay: Maximal change in mean arterial blood pressure (MABP) measured as % change from pretreatment value at dose of 5 mg/kg in SHR; assay type: functional; procedure, shortened: as §1
Rattus norvegicus [9] = assay: Maximal change in mean arterial blood pressure (MABP) measured as % change from pretreatment value at dose of 1 mg/kg in SHR; assay type: functional; procedure, shortened: as §1
Rattus norvegicus [10] = assay: Maximal change in heart rate (HR) measured as pretreatment value at dose of 100 mg/kg in SHR; assay type: functional; procedure, shortened: as §1
Rattus norvegicus [11] = assay: Maximal change in mean arterial blood pressure (MABP) measured as pretreatment value at dose of 100 mg/kg in SHR; assay type: functional; procedure, shortened: as §1
Rattus norvegicus [12] = assay: Maximal change in heart rate (HR) measured as pretreatment value at dose of 2.5 mg/kg in SHR; assay type: functional; procedure, shortened: as §1
Cavia porcellus = organism: Cavia porcellus; assay: Beta-2-adrenoceptor ISA (intrinsic sympathomimetic activity)was measured as relaxant effect against a PGF2-alpha contracted guinea pig trachea at 3x10E -7 M; assay type: functional
Rattus norvegicus [13] = assay: Maximal change in heart rate (HR) measured as pretreatment value at dose of 25 mg/kg in SHR; assay type: functional; procedure, shortened: as §1
Rattus norvegicus [14] = assay: Maximal change in heart rate (HR) measured as % change from pretreatment value at dose of 10 mg/kg in SHR; assay type: functional; procedure, shortened: as §1
Rattus norvegicus [15] = assay: Maximal change in mean arterial blood pressure (MABP) measured as pretreatment value at dose of 2.5 mg/kg in SHR; assay type: functional; procedure, shortened: as §1
Rattus norvegicus [16] = assay: Maximal change in heart rate (HR) measured as pretreatment value at dose of 5 mg/kg in SHR; assay type: functional; procedure, shortened: as §1
Rattus norvegicus [17] = assay: Maximal change in mean arterial blood pressure (MABP) measured as pretreatment value at dose of 1 mg/kg in SHR; assay type: functional; procedure, shortened: as §1
Rattus norvegicus [18] = assay: Maximal change in mean arterial blood pressure (MABP) measured as % change from pretreatment value at dose of 2.5 mg/kg in SHR; assay type: functional; procedure, shortened: as §1
Rattus norvegicus [19] = assay: Maximal change in mean arterial blood pressure (MABP) measured as % change from pretreatment value at dose of 25 mg/kg in SHR; assay type: functional; procedure, shortened: as §1
Rattus norvegicus [20] = assay: Maximal change in mean arterial blood pressure (MABP) measured as pretreatment value at dose of 5 mg/kg in SHR; assay type: functional; procedure, shortened: as §1
[21] = target: T1, Adrenergic receptor alpha-2 (Rattus norvegicus, UniProt P22086+P19328+P22909); assay: The compound was evaluated for the antagonistic activity against alpha-2 adrenergic receptor.; assay type: functional
T1 sequence (P22086 whole entry): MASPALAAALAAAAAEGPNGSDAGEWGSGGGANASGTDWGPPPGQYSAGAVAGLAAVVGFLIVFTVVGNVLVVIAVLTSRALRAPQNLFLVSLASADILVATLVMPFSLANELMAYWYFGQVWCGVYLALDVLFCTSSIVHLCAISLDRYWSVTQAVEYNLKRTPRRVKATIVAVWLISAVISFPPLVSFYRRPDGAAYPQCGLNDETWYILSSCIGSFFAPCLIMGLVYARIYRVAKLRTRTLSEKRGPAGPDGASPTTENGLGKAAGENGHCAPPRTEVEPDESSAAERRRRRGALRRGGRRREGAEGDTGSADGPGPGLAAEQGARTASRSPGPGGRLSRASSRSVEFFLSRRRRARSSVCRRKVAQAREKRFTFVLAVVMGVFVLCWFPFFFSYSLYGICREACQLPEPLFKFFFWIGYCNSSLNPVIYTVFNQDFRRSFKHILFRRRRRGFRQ
T1 sequence (P19328 whole entry): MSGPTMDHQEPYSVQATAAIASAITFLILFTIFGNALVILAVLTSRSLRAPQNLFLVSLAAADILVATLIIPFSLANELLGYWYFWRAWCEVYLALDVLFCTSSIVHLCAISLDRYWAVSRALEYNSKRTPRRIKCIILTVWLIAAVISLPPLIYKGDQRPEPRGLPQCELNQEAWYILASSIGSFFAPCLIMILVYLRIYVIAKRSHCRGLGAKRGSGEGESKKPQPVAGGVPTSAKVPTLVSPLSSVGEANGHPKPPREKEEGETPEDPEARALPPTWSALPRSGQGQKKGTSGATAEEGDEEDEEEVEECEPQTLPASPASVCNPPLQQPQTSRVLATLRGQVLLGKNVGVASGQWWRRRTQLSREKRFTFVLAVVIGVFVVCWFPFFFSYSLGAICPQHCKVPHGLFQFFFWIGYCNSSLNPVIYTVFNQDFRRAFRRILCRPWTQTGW
T1 sequence (P22909 whole entry): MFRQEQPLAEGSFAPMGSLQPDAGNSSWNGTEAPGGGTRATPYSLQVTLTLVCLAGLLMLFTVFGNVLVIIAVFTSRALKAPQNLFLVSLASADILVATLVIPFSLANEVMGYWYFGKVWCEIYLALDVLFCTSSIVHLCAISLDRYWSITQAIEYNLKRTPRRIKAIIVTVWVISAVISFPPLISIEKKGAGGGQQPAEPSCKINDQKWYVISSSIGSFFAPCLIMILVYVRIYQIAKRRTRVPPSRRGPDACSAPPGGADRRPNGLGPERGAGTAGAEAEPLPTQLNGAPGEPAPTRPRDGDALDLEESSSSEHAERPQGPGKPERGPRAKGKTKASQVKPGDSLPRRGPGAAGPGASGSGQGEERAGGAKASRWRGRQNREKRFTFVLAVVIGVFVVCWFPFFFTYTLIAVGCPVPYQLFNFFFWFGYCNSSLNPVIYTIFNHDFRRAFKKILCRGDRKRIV

Rattus norvegicus [22] = assay: Maximal change in heart rate (HR) measured as % change from pretreatment value at dose of 100 mg/kg in SHR; assay type: functional; procedure, shortened: as §1
Rattus norvegicus [23] = assay: Maximal change in heart rate (HR) measured as pretreatment value at dose of 1 mg/kg in SHR; assay type: functional; procedure, shortened: as §1
Rattus norvegicus [24] = assay: Maximal change in heart rate (HR) measured as % change from pretreatment value at dose of 2.5 mg/kg; assay type: functional; procedure, shortened: as §1
Rattus norvegicus [25] = assay: Maximal change in mean arterial blood pressure (MABP) measured as pretreatment value at dose of 25 mg/kg in SHR; assay type: functional; procedure, shortened: as §1
Rattus norvegicus [26] = assay: Maximal change in heart rate (HR) measured as pretreatment value at dose of 10 mg/kg in SHR; assay type: functional; procedure, shortened: as §1
[27] = target: Beta-2 adrenergic receptor (Cavia porcellus, UniProt Q8K4Z4); assay: The compound was evaluated for the antagonistic activity against beta-2 adrenergic receptor.; assay type: functional; conditions: read-out: pA2 (converted)
Procedure, shortened: (§2)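 Isolated tissue suited to each receptor test, held in 10-mL organ baths of Krebs-Henseleit solution at 37 °C and gassed with 95% O2/5% CO2. Antagonism was judged by how several concentrations of test agent altered a cumulative concentration-response curve to a receptor-specific agonist.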

[28] = target: Beta-1 adrenergic receptor (Cavia porcellus, UniProt B0FL73); assay: The compound was evaluated for the antagonistic activity against beta-1 adrenergic receptor; assay type: functional; conditions: read-out: pA2 (converted); procedure, shortened: as §2
Beta-1 adrenergic receptor, sequence (B0FL73 whole entry): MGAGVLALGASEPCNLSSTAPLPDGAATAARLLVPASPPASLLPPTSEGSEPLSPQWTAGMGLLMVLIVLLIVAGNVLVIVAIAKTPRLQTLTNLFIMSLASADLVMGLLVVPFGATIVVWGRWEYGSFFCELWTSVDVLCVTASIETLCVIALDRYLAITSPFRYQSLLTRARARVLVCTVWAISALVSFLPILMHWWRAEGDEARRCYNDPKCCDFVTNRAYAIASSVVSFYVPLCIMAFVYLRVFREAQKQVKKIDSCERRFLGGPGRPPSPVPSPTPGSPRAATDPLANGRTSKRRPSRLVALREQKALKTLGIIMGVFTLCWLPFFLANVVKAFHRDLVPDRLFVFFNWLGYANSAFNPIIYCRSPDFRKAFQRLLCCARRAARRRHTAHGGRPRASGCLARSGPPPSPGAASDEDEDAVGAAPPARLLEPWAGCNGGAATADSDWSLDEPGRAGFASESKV

Beta-2 adrenergic receptor, sequence (Q8K4Z4 whole entry): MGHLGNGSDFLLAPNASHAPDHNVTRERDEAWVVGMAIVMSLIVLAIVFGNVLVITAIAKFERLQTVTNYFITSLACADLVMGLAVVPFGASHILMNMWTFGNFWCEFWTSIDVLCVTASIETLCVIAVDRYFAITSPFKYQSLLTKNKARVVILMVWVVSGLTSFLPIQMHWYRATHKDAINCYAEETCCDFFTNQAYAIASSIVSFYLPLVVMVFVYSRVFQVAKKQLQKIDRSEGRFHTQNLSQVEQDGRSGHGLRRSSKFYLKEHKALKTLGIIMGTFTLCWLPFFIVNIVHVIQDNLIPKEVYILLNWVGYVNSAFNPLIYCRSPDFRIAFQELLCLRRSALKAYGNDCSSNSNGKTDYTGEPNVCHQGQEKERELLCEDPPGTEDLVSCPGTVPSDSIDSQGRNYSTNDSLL

Structure (SMILES): CC(CCc1ccccc1)NCC(O)c1cc(C(N)=O)c2[nH]ccc2c1 (centres undefined)
- Change (Rattus norvegicus [1]): -45%
- Change (Rattus norvegicus [2]): -3%
- Change (Rattus norvegicus [3]): -12%
- MABP (Rattus norvegicus [4]): 166 mmHg
- Change (Rattus norvegicus [5]): -40%
- Kb [6]: 251 nM
- Change (Rattus norvegicus [7]): -18%
- Change (Rattus norvegicus [8]): -32%
- Change (Rattus norvegicus [9]): -9%
- HR (Rattus norvegicus [10]): 425 beats min-1
- MABP (Rattus norvegicus [11]): 178 mmHg
- HR (Rattus norvegicus [12]): 419 beats min-1
- Change (Cavia porcellus): 89%
- HR (Rattus norvegicus [13]): 426 beats min-1
- Change (Rattus norvegicus [14]): -15%
- MABP (Rattus norvegicus [15]): 176 mmHg
- HR (Rattus norvegicus [16]): 439 beats min-1
- MABP (Rattus norvegicus [17]): 171 mmHg
- Change (Rattus norvegicus [18]): -25%
- Change (Rattus norvegicus [19]): -47%
- MABP (Rattus norvegicus [20]): 176 mmHg
- pA2 [21]: 5.4
- Change (Rattus norvegicus [22]): -26%
- HR (Rattus norvegicus [23]): 442 beats min-1
- Change (Rattus norvegicus [24]): -10%
- MABP (Rattus norvegicus [25]): 183 mmHg
- HR (Rattus norvegicus [26]): 430 beats min-1
- Kb [27]: 50.1 nM
- Kb [28]: 39.8 nM
